Data set [1] has as its system Fibroblast. The data set can be described thus: Induction of cell proliferation in human Gingival fibroblast at 1 uM after 72 hrs by MTS assay. In kind it is functional. The procedure, abridged:
(§1)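 hGF (passage 4–7) seeded at 1500 cells/well. After 24 h, starved 6 h in noncomplete medium, then treated 72 h (5 nM–50 μM range, 0.5% DMSO final) with or without H2O2 (200 μM). Read by MTS absorbance at 490 nm as % proliferation vs control (100%). Mean ± SD, three replicates, two independent experiments.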
Background: Formazan colour is commonly taken as a measure of viable cells.

Data set [2] relates to Fibroblast. Description: Protective activity against H202-induced cell death in human Gingival fibroblast assessed as cell proliferation after 72 hrs by MTS assay (reference value: 50.9 +/- 4%). In kind it is functional. In short, it runs like this: as §1
Data set [3] has as its system Fibroblast. The data set can be described thus: Antioxidant activity in human Gingival fibroblast assessed as reduction in intracellular ROS level at 1 uM after 72 hrs by H2DCFDA staining based fluorescence method. In kind it is functional, cell-based. In short, it runs like this:
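hGF (passage 4–7) seeded 5000 cells/well, treated 72 h in complete medium with or without H2O2 200 μM. Then loaded with 50 μM DCFH2-DA in PBS-glucose for 30 min. DCF fluorescence read at ex 485/em 520 nm and normalized to crystal violet absorbance at 595 nm. Expressed as % of control; three replicates, two independent experiments.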

Data set [4] deals with Fibroblast. The data set can be described thus: Antioxidant activity in human Gingival fibroblast assessed as reduction in H202-induced intracellular ROS level by measuring ROS production at 1 to 5 uM after 72 hrs by H2DCFDA staining based fluorescence method (reference value: 181.9 +/- 7.4%). Details: scale not given: the % may be the effect or the level left. In kind it is functional. In short, it runs like this: (§2)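 hGF seeded 5000 cells/well, treated 72 h with or without H2O2 (200 μM); then 30 min in PBS-glucose with 50 μM DCFH2-DA. DCF fluorescence read at 485/520 nm. Cells then fixed, crystal-violet stained and SDS-solubilized, with absorbance at 595 nm. Fluorescence normalized to A595 and expressed as % of control. Mean ± SD, three replicates, two independent experiments.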

Data set [5] in a line: Induction of cell death in human Gingival fibroblast assessed as live cell at 1 uM after 72 hrs by flow cytometry (reference value: 97%). In kind it is cell-based. The following applies: gingival fibroblasts, read-out: Activity. In general terms: In flow cytometry, cells or beads pass a laser one at a time.
The subject of data set [6] is Fibroblast. Description: Induction of cell death in human Gingival fibroblast assessed as dead cell at 1 uM after 72 hrs by flow cytometry (reference value: 3%). In kind it is cell-based.
Data set [7] relates to Fibroblast. The data set can be described thus: Protection against H202-induced cell death in human Gingival fibroblast assessed as live cell at 1 to 5 uM after 72 hrs by flow cytometry (reference value: 85.1%). In kind it is functional.
The test system of data set [8] is Fibroblast. Description: Protection against H202-induced cell death in human Gingival fibroblast assessed as dead cell at 1 to 5 uM after 72 hrs by flow cytometry (reference value: 14.9%). In kind it is functional.
Data set [9] deals with Fibroblast. Description: Induction of cell cycle arrest in human Gingival fibroblast assessed as accumulation at G0/G1 phase at 1 uM incubated for 72 hrs by flow cytometry (reference value: 76.3%). In kind it is cell-based. The procedure, abridged: (§3)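 hGF seeded at 80 000 cells/well and treated in complete medium 72 h (1–5 μM) with or without H2O2 (200 μM). Percentage of cells in G0/G1, S and G2/M measured on a Muse cell analyzer with a cell cycle kit. Mean ± SD, two replicates, two independent experiments.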

Data set [10] deals with Fibroblast. The data set can be described thus: Induction of cell cycle arrest in human Gingival fibroblast assessed as accumulation at S phase at 1 uM incubated for 72 hrs by flow cytometry (reference value: 5%). In kind it is cell-based. The procedure, abridged: as §3
In data set [11] the test system is Fibroblast. Description: Induction of cell cycle arrest in human Gingival fibroblast assessed as accumulation at G2/M phase at 1 uM incubated for 72 hrs by flow cytometry (reference value: 14.9%). In kind it is cell-based. The procedure, abridged:
as §3

In data set [12] the test system is Fibroblast. Description: Protection against H202-induced cell cycle blockade in human Gingival fibroblast assessed as accumulation at G0/G1 phase at 1 to 5 uM after 72 hrs by flow cytometry (reference value: 42.2%). In kind it is functional. In short, it runs like this:
as §3

Data set [13] concerns Fibroblast. Description: Protection against H202-induced cell cycle blockade in human Gingival fibroblast assessed as accumulation at S phase at 1 to 5 uM after 72 hrs by flow cytometry (reference value: 11.6%). In kind it is functional. In short, it runs like this: as §3
The test system of data set [14] is Fibroblast. Description: Protection against H202-induced cell cycle blockade in human Gingival fibroblast assessed as accumulation at G2/M phase at 1 to 5 uM after 72 hrs by flow cytometry (reference value: 39.3%). In kind it is functional. In short, it runs like this:
as §3

Data set [15] relates to Fibroblast. Description: Effect on p53 mRNA expression in human Gingival fibroblast at 1 uM after 72 hrs by RT-PCR method. In kind it is ADME, cell-based. The procedure, abridged:
(§4)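 hGF (3500 cells/cm2) in complete medium, treated 72 h with or without H2O2 (200 μM). Real-time RT-PCR of total RNA for p53, p21 and p16INK4A. Levels normalized to β-actin and relative expression taken from Ct. Fold change vs control set to 1. Mean ± SD, two independent experiments in duplicate.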

Data set [16] has as its system Fibroblast. Description: Effect on p21 mRNA expression in human Gingival fibroblast at 1 uM after 72 hrs by RT-PCR method. In kind it is ADME, cell-based. In short, it runs like this:
as §4

The test system of data set [17] is Fibroblast. Description: Effect on p16Ink4a mRNA expression in human Gingival fibroblast at 1 uM after 72 hrs by RT-PCR method. In kind it is ADME, cell-based. In short, it runs like this: as §4
For data set [18], the system named is Fibroblast. Description: Protection against H202-induced oxidative stress in human Gingival fibroblast assessed as reduction in p53 expression at 1 to 5 uM after 72 hrs by RT-PCR analysis. In kind it is functional, cell-based. The procedure, abridged:
as §4

The subject of data set [19] is Fibroblast. The data set can be described thus: Protection against H202-induced oxidative stress in human Gingival fibroblast assessed as reduction in p21 expression at 1 to 5 uM after 72 hrs by RT-PCR analysis. In kind it is functional, cell-based. The procedure, abridged:
as §4

Data set [20] has as its system Fibroblast. Description: Protection against H202-induced oxidative stress in human Gingival fibroblast assessed as reduction in p16Ink4a expression at 1 to 5 uM after 72 hrs by RT-PCR analysis. In kind it is functional, cell-based. The procedure, abridged: as §4
In data set [21] the test system is Fibroblast. Description: Downregulation of LPS-induced IL-6 expression in human Gingival fibroblast at 1 to 5 uM after 72 hrs by RT-PCR analysis. In kind it is functional, cell-based. The procedure, abridged:
(§5)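 hGF (3500 cells/cm2) in complete medium, 1–5 μM for 72 h with or without LPS (1 μg/mL). Total RNA extracted, then real-time RT-PCR. mRNA normalized to β-actin and relative expression calculated from Ct. Specificity checked by melting curve and gel. Fold change vs control set to 1. Mean ± SD of two independent experiments in duplicate.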

In data set [22] the test system is Fibroblast. The data set can be described thus: Downregulation of LPS-induced IL-8 expression in human Gingival fibroblast at 1 to 5 uM after 72 hrs by RT-PCR analysis. In kind it is functional, cell-based. In short, it runs like this:
as §5

For data set [23], the system named is Fibroblast. Description: Upregulation of IL-10 expression in LPS-stimulated human Gingival fibroblast at 1 to 5 uM after 72 hrs by RT-PCR analysis. In kind it is functional, cell-based. In short, it runs like this: as §5
Data set [24] relates to Fibroblast. The data set can be described thus: Growth inhibition of human Gingival fibroblast at 5 uM after 72 hrs by MTS assay. In kind it is cell-based. In short, it runs like this: as §1
Data set [25] concerns Fibroblast. The data set can be described thus: Induction of cell proliferation in human Gingival fibroblast at 0.5 to 10 uM after 72 hrs by MTS assay. In kind it is functional, cell-based. The procedure, abridged: (§6)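 Gingival fibroblasts seeded at 1500 cells/well, then starved 6 h in noncomplete medium after 24 h. Exposed for 72 h to 5 nM–50 μM (DMSO 0.5% final), with or without H2O2 200 μM. MTS absorbance read at 490 nm and expressed as % proliferation vs control set to 100%. Mean ± SD of three replicates from two experiments.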

The test system of data set [26] is Fibroblast. The data set can be described thus: Growth inhibition of human Gingival fibroblast at 50 uM after 72 hrs by MTS assay. In kind it is cell-based. In short, it runs like this: as §6
Data set [27] relates to Fibroblast. The data set can be described thus: Antioxidant activity in human Gingival fibroblast assessed as reduction in H202-induced intracellular ROS level by measuring ROS production at […] after 72 hrs by H2DCFDA staining based fluorescence method (reference value: 181.9 +/- 7.4%). In kind it is functional. Details: scale not given: the % may be the effect or the level left. In short, it runs like this: as §2

Data set [28] has as its system Fibroblast. Description: Protection against H202-induced cell cycle blockade in human Gingival fibroblast assessed as accumulation at G0/G1 phase after 72 hrs by flow cytometry (reference value: 42.2%). In kind it is functional. The procedure, abridged:
as §3

Data set [29] deals with Fibroblast. The data set can be described thus: Protection against H202-induced cell cycle blockade in human Gingival fibroblast assessed as accumulation at S phase after 72 hrs by flow cytometry (reference value: 11.6%). In kind it is functional. In short, it runs like this: as §3
Data set [30] concerns Fibroblast. Description: Protection against H202-induced cell cycle blockade in human Gingival fibroblast assessed as accumulation at G2/M phase after 72 hrs by flow cytometry (reference value: 39.3%). In kind it is functional. In short, it runs like this: as §3

These results are taken from ChEMBL document CHEMBL4613247, “Antioxidant Activity of Compounds Isolated from Elaeagnus umbellata Promotes Human Gingival Fibroblast Well-Being” (J Nat Prod, 2020).

Active and inactive are the calls of the source. The calls are words filed in the database; no cut-off is given here.

Consider `C[C@@H]1O[C@@H](Oc2cc(O)c3c(=O)c(O[C@@H]4O[C@H](CO)[C@H](O)[C@H](O)[C@H]4O[C@@H]4O[C@H](CO)[C@@H](O)[C@H](O)[C@H]4O)c(-c4ccc(O)cc4)oc3c2)[C@H](O)[C@H](O)[C@H]1O`, for which the Activity in the data set with Fibroblast [1] is on record as 125.6%; in the data set on Fibroblast [2], 68.8%; with Fibroblast [4] it was 124.2%; with Fibroblast [6] it was 6.7%; in the data set on Fibroblast [7] it was 90%; with Fibroblast [8] it was 10%. Also, the Activity in the data set on Fibroblast [9] came out at 81.5%; in the data set on Fibroblast [10], 4.8%; in the data set with Fibroblast [11], 10.5%; in the data set with Fibroblast [12] it was 69.8%; in the data set on Fibroblast [13] it was 13%; with Fibroblast [14], 14.2%. Besides, the values for the Activity entry in the data set on Fibroblast [15], in the data set on Fibroblast [16] and in the data set with Fibroblast [17] were “Non-Toxic”, “Non-Toxic” and “Toxic”, respectively. The outcome in the data set with Fibroblast [3], with Fibroblast [18], with Fibroblast [19], in the data set on Fibroblast [20], with Fibroblast [21] and in the data set with Fibroblast [22] was Active. In the data set on Fibroblast [23], the outcome was Active. For the same molecule, the viability at 72 h, 1 µM in data set [5] came out at 93.3%.

Consider `C[C@@H]1O[C@@H](Oc2cc(O)c3c(=O)c(O[C@@H]4O[C@H](CO)[C@H](O)[C@H](O)[C@H]4O[C@@H]4O[C@H](CO)[C@@H](O)[C@H](O)[C@H]4O)c(-c4ccc(O)c(O)c4)oc3c2)[C@H](O)[C@H](O)[C@H]1O`, for which the “growth inhibition (GI)” value in the data set on Fibroblast [24] is “Toxic”.

For the molecule `O=c1c(O)c(-c2ccc(O)cc2)oc2cc(O)cc(O)c12` [KAEMPFEROL], the outcome in the data set with Fibroblast [25] was inactive. In the data set on Fibroblast [26], the “growth inhibition (GI)” value was “Toxic”.

On to `O=c1c(O)c(-c2ccc(O)c(O)c2)oc2cc(O)cc(O)c12` [QUERCETIN], for which, in the data set with Fibroblast [25], the result was inactive. In addition, the “growth inhibition (GI)” value in the data set on Fibroblast [26] is given as “Toxic”. Besides, the outcome with Fibroblast [3] was Active.

In the case of `O=c1c(O[C@@H]2O[C@H](CO)[C@H](O)[C@H](O)[C@H]2O[C@@H]2O[C@H](CO)[C@@H](O)[C@H](O)[C@H]2O)c(-c2ccc(O)cc2)oc2cc(O)cc(O)c12`, in the data set with Fibroblast [24], the “growth inhibition (GI)” value is listed as “Toxic”.

Consider `CC(=O)N[C@@H](CS)C(=O)O` [ACETYLCYSTEINE], for which the Activity with Fibroblast [2] was 74.1%; in the data set with Fibroblast [27] it was 109.7%; with Fibroblast [28], 72.7%; in the data set with Fibroblast [29], 6.4%; with Fibroblast [30] it was 18.5%.
